Data reported in ChEMBL document CHEMBL3392964, “Design, synthesis, and evaluation of novel imidazo[1,2-a][1,3,5]triazines and their derivatives as focal adhesion kinase inhibitors with antitumor activity” (J Med Chem, 2015).
pIC50: −log10 of the molar value. Calls of active or inactive are those of the source. No cut-off for these calls is given here.

Tests used:
Focal adhesion kinase 1 [1] = molecular target: T1, Focal adhesion kinase 1 (Homo sapiens, UniProt Q05397); assay: Inhibition of FAK phosphorylation at tyrosine 397 in human U87MG cells after 48 hrs by FACEFAK ELISA; type: cell-based; conditions: U-87MG ATCC
Procedure, shortened: (§1)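 Cells in DMEM with 10% FBS, 3 × 10^3 per well, treated 48 h at 0.1, 1 and 10 μM. Fixed in 4% formaldehyde; antibodies to pTyr397-FAK or total FAK, HRP secondary, read at 450 nm. Crystal violet cell count at 595 nm. Phospho-FAK normalised to total FAK and cell number; fold decrease versus control, triplicate readings, three independent experiments.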

HCT-116 = assay: Induction of apoptosis in human HCT116 cells assessed as viable cells at 0.5 uM after 24 hrs by Annexin V-PE/7-AAD staining-based FACS analysis (reference value: 93.2%); type: functional; conditions: HCT-116, 24 h, read-out: Activity
U-87MG ATCC = assay: (§2) Inhibition of colony formation in human U87MG cells after 2 weeks by crystal violet staining-based assay; type: functional, cell-based
Procedure, shortened: (§3)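 Seeding: 250 cells per well for HCT-116, 300 for U87MG, MDA-MB-231 and PC-3; incubated overnight, then exposed to a range of concentrations for 2 weeks. Fixed in 4% paraformaldehyde 30 min at room temperature, stained with 0.1% crystal violet. Colonies over 50 cells counted; colony formation rate calculated; IC50 by nonlinear regression.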

[2] = as §2; type: functional, cell-based, U-87MG ATCC; conditions: U-87 MG, 336 h; procedure, shortened: as §3
[3] = Cell cycle arrest in human HCT116 cells assessed as accumulation at G2/M phase at 0.5 uM after 24 hrs by propidium iodide staining-based flow cytometry (reference value: 14.6%); type: functional; conditions: HCT-116
Procedure, shortened: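 Cells plated at 10^5 per well, left overnight, then exposed 24 h to compound or vehicle; stained 15 min at 37 °C with propidium iodide/Triton buffer; DNA content by flow cytometry, phase distribution fitted by Dean–Jett–Fox; HCT-116 at 0.3–0.5 μM, U87-MG at 0.3–3 μM; significance by unpaired Student's t test; one representative experiment.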

[4] = molecular target: Insulin receptor (Homo sapiens) (UniProt P06213); assay: Inhibition of human recombinant IR using poly[Glu:Tyr] as substrate at 1 uM by [gamma-33P]ATP-based assay
Procedure, shortened: (§4)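 Radioactive kinase assay with [γ33P]ATP and human recombinant kinase, compound tested at 1 μM.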

U-87 MG [5] = assay: Reduction of cell adherence in human U87MG cells after 30 mins by toluidine blue staining-based […]; type: functional; conditions: U-87MG ATCC
Procedure, shortened: (§5)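 U87-MG cells grown in 10% serum, trypsinised, diluted to 100 000 cells/mL in 10% serum medium, then treated 30 min with compound or DMSO. 20 000 cells per well allowed to attach 1 h. Fixed in 4% paraformaldehyde 30 min, stained with 0.1% toluidine blue in 4% PFA 30 min, washed, OD read at 620 nm for attached cells.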

[6] = (§6) Inhibition of colony formation in human PC3 cells after 2 weeks by crystal violet staining-based assay; type: functional, cell-based; conditions: PC-3, 336 h; procedure, shortened: as §3
PC-3 = assay: as §6; type: functional, cell-based; procedure, shortened: as §3
[7] = molecular target: Protein-tyrosine kinase 2-beta (Homo sapiens) (UniProt Q14289); assay: Inhibition of human recombinant Pyk2 using poly[Glu:Tyr] as substrate at 1 uM by [gamma-33P]ATP-based assay; procedure, shortened: as §4
Focal adhesion kinase 1 [8] = molecular target: T1, Focal adhesion kinase 1; assay: Inhibition of FAK phosphorylation at tyrosine 397 in human HCT116 cells after 48 hrs by FACEFAK ELISA; type: cell-based; conditions: HCT-116; procedure, shortened: as §1
U-87 MG [9] = assay: Reduction of cell adherence in human U87MG cells at 3 uM after 30 mins by toluidine blue staining-based […]; type: functional, U-87MG ATCC; design: scale not given: the % may be the effect or the level left; procedure, shortened: as §5
U-87 MG [10] = assay: Induction of apoptosis in human U87MG cells assessed as viable cells at 3 uM after 24 hrs by Annexin V-PE/7-AAD staining-based FACS analysis (reference value: 96.7%); type: functional, U-87MG ATCC; conditions: read-out: Activity
[11] = Antimigratory activity in human U87MG cells at 3 uM […] by transwell membrane assay; type: functional, U-87MG ATCC

T1 sequence (Q05397 2-1052 limits assumed): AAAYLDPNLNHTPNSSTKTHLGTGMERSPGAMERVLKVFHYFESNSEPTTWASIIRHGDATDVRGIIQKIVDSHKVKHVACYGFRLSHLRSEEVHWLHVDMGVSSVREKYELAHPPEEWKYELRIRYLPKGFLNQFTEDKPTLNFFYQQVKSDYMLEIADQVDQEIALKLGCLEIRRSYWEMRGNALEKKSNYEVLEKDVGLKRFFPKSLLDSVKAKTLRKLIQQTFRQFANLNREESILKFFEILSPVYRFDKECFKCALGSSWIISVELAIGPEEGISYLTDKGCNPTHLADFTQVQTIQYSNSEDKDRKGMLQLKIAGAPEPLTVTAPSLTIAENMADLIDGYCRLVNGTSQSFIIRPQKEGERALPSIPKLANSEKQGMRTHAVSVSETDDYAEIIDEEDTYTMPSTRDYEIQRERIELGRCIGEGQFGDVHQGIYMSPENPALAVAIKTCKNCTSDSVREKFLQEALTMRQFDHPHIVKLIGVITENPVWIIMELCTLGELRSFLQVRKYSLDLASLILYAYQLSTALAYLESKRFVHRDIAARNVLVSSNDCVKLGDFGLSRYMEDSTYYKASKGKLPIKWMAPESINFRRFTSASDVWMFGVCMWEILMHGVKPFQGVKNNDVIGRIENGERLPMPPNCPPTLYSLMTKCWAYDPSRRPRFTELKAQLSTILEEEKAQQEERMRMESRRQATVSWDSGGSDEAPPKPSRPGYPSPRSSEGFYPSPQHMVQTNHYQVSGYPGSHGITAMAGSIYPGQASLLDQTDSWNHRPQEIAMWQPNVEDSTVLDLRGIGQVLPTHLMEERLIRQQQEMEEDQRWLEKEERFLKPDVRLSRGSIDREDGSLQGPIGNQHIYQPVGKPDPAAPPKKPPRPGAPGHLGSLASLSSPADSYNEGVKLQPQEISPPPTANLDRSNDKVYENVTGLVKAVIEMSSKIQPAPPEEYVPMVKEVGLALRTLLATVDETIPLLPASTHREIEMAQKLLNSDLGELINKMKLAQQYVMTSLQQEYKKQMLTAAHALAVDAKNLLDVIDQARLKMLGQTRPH
Insulin receptor (Homo sapiens), sequence (P06213 28-758 limits assumed): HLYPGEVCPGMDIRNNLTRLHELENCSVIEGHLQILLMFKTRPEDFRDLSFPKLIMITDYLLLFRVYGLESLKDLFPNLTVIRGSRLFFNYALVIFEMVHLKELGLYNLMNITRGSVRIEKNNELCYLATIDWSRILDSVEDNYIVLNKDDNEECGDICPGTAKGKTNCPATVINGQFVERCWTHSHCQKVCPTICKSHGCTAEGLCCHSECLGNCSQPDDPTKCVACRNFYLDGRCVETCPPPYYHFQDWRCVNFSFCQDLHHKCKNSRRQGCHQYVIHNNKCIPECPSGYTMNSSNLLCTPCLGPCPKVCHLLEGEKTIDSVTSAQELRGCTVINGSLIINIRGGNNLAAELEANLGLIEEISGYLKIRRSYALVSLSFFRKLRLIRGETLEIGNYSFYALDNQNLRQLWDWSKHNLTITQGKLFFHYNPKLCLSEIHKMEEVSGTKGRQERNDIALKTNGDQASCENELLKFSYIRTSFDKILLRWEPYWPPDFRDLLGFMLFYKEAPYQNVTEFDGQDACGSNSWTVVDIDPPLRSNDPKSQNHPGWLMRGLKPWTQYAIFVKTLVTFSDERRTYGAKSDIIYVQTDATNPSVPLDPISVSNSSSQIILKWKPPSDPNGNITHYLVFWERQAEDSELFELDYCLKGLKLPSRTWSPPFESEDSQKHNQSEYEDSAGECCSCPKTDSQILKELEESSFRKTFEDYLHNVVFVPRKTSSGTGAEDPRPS
Insulin receptor (Homo sapiens), sequence (P06213 763-1382 limits assumed): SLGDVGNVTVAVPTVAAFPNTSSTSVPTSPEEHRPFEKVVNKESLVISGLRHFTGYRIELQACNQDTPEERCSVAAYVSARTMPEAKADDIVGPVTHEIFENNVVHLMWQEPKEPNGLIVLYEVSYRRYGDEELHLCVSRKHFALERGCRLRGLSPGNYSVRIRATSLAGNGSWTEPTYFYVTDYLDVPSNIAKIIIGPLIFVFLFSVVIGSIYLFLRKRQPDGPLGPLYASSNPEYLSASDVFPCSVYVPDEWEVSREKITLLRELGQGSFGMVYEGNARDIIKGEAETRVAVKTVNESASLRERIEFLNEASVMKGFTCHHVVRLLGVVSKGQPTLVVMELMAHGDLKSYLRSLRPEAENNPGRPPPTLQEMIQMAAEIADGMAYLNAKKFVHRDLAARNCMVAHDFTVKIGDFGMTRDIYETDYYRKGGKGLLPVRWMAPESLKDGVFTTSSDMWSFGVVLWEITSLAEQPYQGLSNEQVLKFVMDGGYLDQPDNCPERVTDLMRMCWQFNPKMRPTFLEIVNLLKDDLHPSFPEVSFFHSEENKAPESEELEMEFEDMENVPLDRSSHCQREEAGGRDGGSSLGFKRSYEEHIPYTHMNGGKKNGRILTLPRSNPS
Protein-tyrosine kinase 2-beta (Homo sapiens), sequence (Q14289 whole entry, looked up): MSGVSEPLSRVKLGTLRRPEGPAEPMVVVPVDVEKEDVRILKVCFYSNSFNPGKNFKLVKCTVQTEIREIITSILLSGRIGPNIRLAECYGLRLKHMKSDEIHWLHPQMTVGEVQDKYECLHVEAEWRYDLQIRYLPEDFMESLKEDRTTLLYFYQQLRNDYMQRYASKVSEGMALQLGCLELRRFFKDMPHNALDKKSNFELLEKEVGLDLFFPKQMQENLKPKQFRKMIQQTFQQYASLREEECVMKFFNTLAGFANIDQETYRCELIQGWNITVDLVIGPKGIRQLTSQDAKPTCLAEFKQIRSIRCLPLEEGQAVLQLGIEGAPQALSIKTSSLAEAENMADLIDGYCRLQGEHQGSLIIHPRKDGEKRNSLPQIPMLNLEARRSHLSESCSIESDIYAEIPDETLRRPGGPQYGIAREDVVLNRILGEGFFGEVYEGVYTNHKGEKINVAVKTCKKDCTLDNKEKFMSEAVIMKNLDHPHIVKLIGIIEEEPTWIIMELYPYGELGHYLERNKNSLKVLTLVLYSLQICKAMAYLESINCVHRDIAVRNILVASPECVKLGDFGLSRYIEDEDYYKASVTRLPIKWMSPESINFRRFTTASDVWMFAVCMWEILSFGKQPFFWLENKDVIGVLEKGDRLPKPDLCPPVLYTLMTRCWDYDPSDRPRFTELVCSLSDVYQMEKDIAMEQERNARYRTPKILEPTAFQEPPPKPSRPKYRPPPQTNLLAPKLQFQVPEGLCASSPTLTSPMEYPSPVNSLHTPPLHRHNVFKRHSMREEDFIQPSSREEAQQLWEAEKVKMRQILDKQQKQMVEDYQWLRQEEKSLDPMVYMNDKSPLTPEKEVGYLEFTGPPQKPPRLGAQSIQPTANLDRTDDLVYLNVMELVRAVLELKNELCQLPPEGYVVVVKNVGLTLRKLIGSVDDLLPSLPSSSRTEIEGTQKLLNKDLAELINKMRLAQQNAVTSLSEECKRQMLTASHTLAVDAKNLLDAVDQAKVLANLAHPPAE

inhibition (Focal adhesion kinase 1 [1]): Dose-dependent effect
pIC50 [2]: 6.38
inhibition [4]: inactive
pIC50 [6]: 6.20
inhibition [7]: inactive
inhibition (Focal adhesion kinase 1 [8]): Dose-dependent effect
Compound: C=COC(=O)NCc1ccc(Nc2nc(Nc3ccccc3C(=O)NC)n3ccnc3n2)cc1
viability at 0.5 µM (HCT-116): 62.9%
inhibition (U-87MG ATCC): Dose-dependent effect
Activity [3]: 54.7%
Activity (U-87 MG [5]): Dose-dependent effect
inhibition (PC-3): Dose-dependent effect
Activity (U-87 MG [9]): 50%
viability at 3 µM (U-87 MG [10]): 97.4%
Activity [11]: 69.5%
